# Fewer inactive variants are shown than the library holds.
# B1: tRNA (parent)
# chain: GUUCCGUUGGCGUAAUGGUAACGCGUCUCCCUCCUAAGGAGAAGACUGCGGGUUCGAGUCCCGUACGGAACG
# Variants of: B1
# Experiment: yeast fitness relative to wild type (ratio to wild type); higher = fitter; tRNA-Arg(CCU), competitive growth, 37 C, YPD
# Summary of the method: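 Changes in genotype frequencies gave Darwinian fitness relative to wild type. Frequencies were read by 100-nucleotide paired-end sequencing of gene amplicons before and after pooled Saccharomyces cerevisiae strains, carrying tRNA-Arg(CCU) gene variants at the native locus, were competed in YPD at 37°C for 24 hours in six replicates. A genotype was kept only with ≥ 100 starting reads, and estimates < 0.5 were set to 0.5.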
row,Variant,yeast fitness
1,C31G G41A G52C A65U G67C,≤ 0.5
2,C31A G67U,0.755
3,C31A G67C,0.846
4,C31A A42C C46U,0.592
5,C31G C33G A57C,≤ 0.5
6,C31A C60G,0.516
7,C31A G44A C55G A70G,≤ 0.5
8,C31G C33U A37C C61U A65U,≤ 0.5
9,C31G A42U A43C,1.15
10,C31A C49G G56C A70U,≤ 0.5
11,C31A A65U,0.725
12,C31A A43C A45C,≤ 0.5
13,C31G C34G A57C,0.685
14,C31A C34G A43C C61U,≤ 0.5
15,C31A G50C,0.566
16,C31G G50C G58C,0.571
17,C31A U32C C46U,≤ 0.5
18,C31A C33U G41A C62A,≤ 0.5
19,C31G A43U C46G A70U,0.527
20,C31G G63A,0.848
21,C31G A40G C49U G50C,≤ 0.5
22,C31A A42G A57U U59A,≤ 0.5
23,C31G C33G,0.565
24,C31G C33U,0.673

row,Variant,yeast fitness
1,C31G C55U,0.683
2,C31G C55G,0.592
3,C31G A37U A42U A65C,≤ 0.5
4,C31A A40U U53G G56C C62G A70C,≤ 0.5
5,C31G A42G,0.721
6,C31G C46U A65U,0.789
7,C31A A43U G63A A70C,≤ 0.5
8,C31G G51A A57G G68C,≤ 0.5
9,C31G C33U A42U,0.649
10,C31A G39A G48A C61U A65C,0.5
11,C31A A45C C62U G63A U64G,≤ 0.5
12,C31G G44C A69C A70C,0.528
13,C31A C33G A45G G48A,≤ 0.5
14,C31A C34U C61G,0.609
15,C31G G63A C66U,0.64
16,C31G C55A A57U U59C C60U,≤ 0.5
17,C31G G48A C55A C62A,≤ 0.5
18,C31G A40G A45C U47C U53A A70U,≤ 0.5
19,C31G C34A C55U U59C,≤ 0.5
20,C31A G48A C66U,0.646
21,C31G C34G C66A,0.568
22,C31G A36C G68A A70C,≤ 0.5
23,C31G A65G,0.867
24,C31G A65C,0.691

row,Variant,yeast fitness
1,C31G C46U,0.998
2,C31A G51C C55G A57U,≤ 0.5
3,C31A A57C,0.544
4,C31A A57G,0.777
5,C31G C55G A65C,≤ 0.5
6,C31G G44C U53C A65U A70G,≤ 0.5
7,C31A U35A A36U U47C C66U,≤ 0.5
8,C31G C33G A57U A65U,≤ 0.5
9,C31G G51C A70U,0.561
10,C31G G51C A70G,≤ 0.5
11,C31A A43G A65G,0.702
12,C31G A37U,0.728
13,C31G G44C G67C,≤ 0.5
14,C31G A36U U53C C61A G68A,≤ 0.5
15,C31G U32C,0.754
16,C31A U59G,0.771
17,C31G A43C,0.932
18,C31G A43G,0.982
19,C31A C33G,0.569
20,C31A A45U A70U,0.789
21,C31G A57U A69G,0.774
22,C31G U35C,0.823
23,C31A C33U C55G,≤ 0.5
24,C31A G39C C66U,≤ 0.5

row,Variant,yeast fitness
1,C31G C33U U53C U54G C55A,≤ 0.5
2,C31A U53A A65U,≤ 0.5
3,C31G A45C C49A,0.807
4,C31G C33G U47A,0.581
5,C31G A69U,0.752
6,C31G A69C,0.907
7,C31A A42G G67A A69U,0.625
8,C31A C49G,0.64
9,C31G C34U,0.626
10,C31G A40G,0.719
11,C31G A36U G39A C62U,≤ 0.5
12,C31G G41A A65C,≤ 0.5
13,C31A G39A U47A G68C,≤ 0.5
14,C31G G58C C62U,0.838
15,C31G C33G G67A,≤ 0.5
16,C31G G44A G51C A65G,0.537
17,C31A A43C,0.832
18,C31G G38A C61A G63A A65G,≤ 0.5
19,C31G C34U A40C G50A C55G C62A,≤ 0.5
20,C31A G44A A57G A65C A70U,≤ 0.5
21,C31G A45U U47A,0.521
22,C31A G56A A65G C66A G68C,0.562
23,C31G G67C A69U,≤ 0.5
24,C31A A45U,1.02

row,Variant,yeast fitness
1,C31G G48C,0.811
2,C31G C61U,0.834
3,C31A G68U A69C,≤ 0.5
4,C31G C33G G63A,≤ 0.5
5,C31G C34U A40C C60A C61A G63A,≤ 0.5
6,C31G A57U A69C A70G,≤ 0.5
7,C31G A45G U47A,0.893
8,C31A G44C G63A,≤ 0.5
9,C31G G56U,0.723
10,C31G G56A,0.98
11,C31G A37C A70C,≤ 0.5
12,C31A G51A G58C,0.561
13,C31A G63C G67C,≤ 0.5
14,C31G C49U U54G,≤ 0.5
15,C31A A65C G67A,≤ 0.5
16,C31A G38A C46U A69U,≤ 0.5
17,C31G G41A G52C C60U C62G C66G,0.539
18,C31G G41A A43C G51C,0.562
19,C31G U32G A37U A65U,≤ 0.5
20,C31A C60A A65U,0.619
21,C31A C46U G67U,0.684
22,C31A G38C A43C C46G,0.672
23,C31G G41A U47C G52C C60U C62G C66G,≤ 0.5
24,C31A C66G,0.615

row,Variant,yeast fitness
1,C31G C34U A40C,0.526
2,C31G A40G A45C U53A,≤ 0.5
3,C31A A42G A43U G56C,≤ 0.5
4,C31G A36U G48A A57C,≤ 0.5
5,C31A U47C C61A,≤ 0.5
6,C31A C34U,0.555
7,C31A C34G,≤ 0.5
8,C31A C46U,0.947
9,C31G C66G,0.587
10,C31G A36C G50A C62U G68A A69C,≤ 0.5
11,C31G C62A,0.607
12,C31A U35A C55G G58C,≤ 0.5
13,C31G G68A,0.802
14,C31G G68C,0.684
15,C31A G51A,0.603
16,C31A U32C U53C C60G,≤ 0.5
17,C31G G51A G68C,0.545
18,C31G A70C,0.689
19,C31G A70U,0.938
20,C31G G51A C55G G68C,0.56
21,C31G G67U,0.655
22,C31G G38U,0.804
23,C31G G58C,0.88
24,C31G A45G U54C G56U,≤ 0.5

row,Variant,yeast fitness
1,C31G C33U C61U,≤ 0.5
2,C31A U54C U64A,≤ 0.5
3,C31A U47A,0.673
4,C31A C33U G41C U47C G67C,≤ 0.5
5,C31G G44A U47A G51C C66U,≤ 0.5
6,C31G C33U U59G C66U G68A,0.543
7,C31G A40G C49U G50C A70C,≤ 0.5
8,C31G A40U C60G G67A,≤ 0.5
9,C31G C49G,0.753
10,C31G G41A G52C C60U C62G,0.53
11,C31G G41A G63U,0.609
12,C31A A42U,0.909
13,C31A A43U G68U,0.72
14,C31G A43U C46G C62U,≤ 0.5
15,C31A C62A,0.6
16,C31A A43G A70U,0.708
17,C31A G38C G44A A65G,0.534
18,C31G A37G G38C A43G G58C,≤ 0.5
19,C31G C61G C62G,0.514
20,C31G G44C,0.931
21,C31A U35C G41A,≤ 0.5
22,C31G G51A,0.749
23,C31G U32A C60G,≤ 0.5
